From ChEMBL document CHEMBL2163274, “Heterocyclic methylsulfone hydroxamic acid LpxC inhibitors as Gram-negative antibacterial agents” (Bioorg Med Chem Lett, 2012)
Values after ≈ are worked out from the molar mass of the structure shown.

Key:
Pseudomonas aeruginosa [1] = test: Antibacterial activity against quinolone-resistant Pseudomonas aeruginosa PA3060; format: functional
Summary of the method: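 MIC (µg/ml) against quinolone-resistant P. aeruginosa PA-3060, run alongside efflux-competent strains PAO1 and PA-7 and the multi-efflux-pump knockout PA-3919. Some analogs were tested as racemates.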

Pseudomonas aeruginosa [2] = test: Antibacterial activity against Pseudomonas aeruginosa PA7; format: functional
Summary of the method: (§1)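 MIC in µg/ml against P. aeruginosa strains with fully functioning efflux pumps. PAO1 is wild type and efflux pump competent.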

[3] = biological target: T1, UDP-3-O-acyl-N-acetylglucosamine deacetylase (Pseudomonas aeruginosa, UniProt B5ATN6); test: Inhibition of Pseudomonas aeruginosa LpxC
T1 sequence (B5ATN6 whole entry): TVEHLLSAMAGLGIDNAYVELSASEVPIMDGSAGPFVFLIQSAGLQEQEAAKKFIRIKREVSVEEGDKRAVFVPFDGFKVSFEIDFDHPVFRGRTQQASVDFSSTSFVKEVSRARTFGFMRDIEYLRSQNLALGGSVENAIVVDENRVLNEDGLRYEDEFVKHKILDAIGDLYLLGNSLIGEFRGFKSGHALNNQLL

Pseudomonas aeruginosa [4] = test: Antibacterial activity against multi efflux pump knock out Pseudomonas aeruginosa PA3919; format: functional
Summary of the method: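 MIC in µg/ml against P. aeruginosa PA-3919, which lacks multiple efflux pumps. The strain is used to tell whether a compound is a substrate of these pumps.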

Pseudomonas aeruginosa [5] = test: Antibacterial activity against Pseudomonas aeruginosa PAO1; format: functional; summary of the method: as §1
Pseudomonas aeruginosa [6] = test: Antibacterial activity against Pseudomonas aeruginosa; format: functional
Escherichia coli = test: Antibacterial activity against Escherichia coli; format: functional
Acinetobacter baumannii = test: Antibacterial activity against Acinetobacter baumannii; format: functional
[7] = Fraction unbound in human plasma; format: ADME, cell-free
[8] = Lipophilicity, log D of the compound at pH 7.4; format: physicochemical; conditions: buffer
Klebsiella pneumoniae = test: Antibacterial activity against Klebsiella pneumoniae; format: functional

| Structure (SMILES) | MIC (Pseudomonas aeruginosa [1]) | MIC (Pseudomonas aeruginosa [2]) | IC50 [3] | MIC (Pseudomonas aeruginosa [4]) | MIC (Pseudomonas aeruginosa [5]) | MIC90 (Pseudomonas aeruginosa [6]) | MIC90 (Escherichia coli) | MIC90 (Acinetobacter baumannii) | fraction unbound [7] | logD [8] | MIC90 (Klebsiella pneumoniae) |
| --- | --- | --- | --- | --- | --- | --- | --- | --- | --- | --- | --- |
| CC(CCc1cc(-c2ccccc2)n[nH]1)(C(=O)NO)S(C)(=O)=O (racemic) | > 64 mg/L | > 64 mg/L | > 100 nM | 4 mg/L (≈ 11.9 µM) | > 64 mg/L |  |  |  |  |  |  |
| COc1ccc(-c2cc(CC[C@](C)(C(=O)NO)S(C)(=O)=O)on2)c(F)c1 | 2 mg/L (≈ 5.18 µM) | 2 mg/L (≈ 5.18 µM) | 4.4 nM | < 0.06 mg/L | 1 mg/L (≈ 2.59 µM) | 4 mg/L (≈ 10.4 µM) | 4 mg/L (≈ 10.4 µM) | 32 mg/L (≈ 82.8 µM) | 0.072 | 1.23 | 8 mg/L (≈ 20.7 µM) |
| CC(CCc1cc(-c2cccc(F)c2)on1)(C(=O)NO)S(C)(=O)=O (racemic) | 4 mg/L (≈ 11.2 µM) |  | 6.75 nM | < 0.06 mg/L |  |  |  |  |  |  |  |
| C[C@@](CCn1cc(-c2ccc(F)c(F)c2)nn1)(C(=O)NO)S(C)(=O)=O | 4 mg/L (≈ 10.7 µM) | 4 mg/L (≈ 10.7 µM) | 1.87 nM | 0.06 mg/L (≈ 0.16 µM) | 4 mg/L (≈ 10.7 µM) |  |  |  |  |  |  |
| CC(CCn1ncc(-c2ccccc2)n1)(C(=O)NO)S(C)(=O)=O (racemic) | 64 mg/L (≈ 189 µM) | 32 mg/L (≈ 94.6 µM) | > 100 nM | 0.5 mg/L (≈ 1.48 µM) | 32 mg/L (≈ 94.6 µM) |  |  |  |  |  |  |
| COc1ccc(-c2cn(CC[C@](C)(C(=O)NO)S(C)(=O)=O)nn2)c(Cl)c1 | 8 mg/L (≈ 19.9 µM) | 8 mg/L (≈ 19.9 µM) | 4.71 nM | 0.125 mg/L (≈ 0.31 µM) | 8 mg/L (≈ 19.9 µM) |  |  |  |  |  |  |
| CC(CCc1cc(-c2cccc(F)c2F)no1)(C(=O)NO)S(C)(=O)=O (racemic) | 4 mg/L (≈ 10.7 µM) | 2 mg/L (≈ 5.34 µM) | 6.81 nM | < 0.06 mg/L | 2 mg/L (≈ 5.34 µM) |  |  |  |  |  |  |
| CC(CCc1nnc(-c2ccccc2)[nH]1)(C(=O)NO)S(C)(=O)=O (racemic) | > 64 mg/L | > 64 mg/L | > 100 nM | 64 mg/L (≈ 189 µM) | > 64 mg/L |  |  |  |  |  |  |
| CC(CCc1cc(-c2cccc(Cl)c2Cl)on1)(C(=O)NO)S(C)(=O)=O (racemic) | 2 mg/L (≈ 4.91 µM) |  | 2.66 nM | 0.06 mg/L (≈ 0.147 µM) |  |  |  |  |  |  |  |
| C[C@@](CCn1cc(-c2ccc(Cl)c(F)c2)nn1)(C(=O)NO)S(C)(=O)=O | 2 mg/L (≈ 5.12 µM) | 2 mg/L (≈ 5.12 µM) | 0.912 nM | 0.06 mg/L (≈ 0.154 µM) | 2 mg/L (≈ 5.12 µM) |  |  |  |  |  |  |
| C[C@@](CCc1cc(-c2ccccc2)on1)(C(=O)NO)S(C)(=O)=O | 1 mg/L (≈ 2.96 µM) | 0.5 mg/L (≈ 1.48 µM) | 0.511 nM | < 0.06 mg/L | 0.5 mg/L (≈ 1.48 µM) | 2 mg/L (≈ 5.91 µM) | 4 mg/L (≈ 11.8 µM) | > 32 mg/L | 0.016 | 1.31 | 32 mg/L (≈ 94.6 µM) |
| CC(CCc1cc(-c2ccccc2F)on1)(C(=O)NO)S(C)(=O)=O (racemic) | 2 mg/L (≈ 5.61 µM) | 2 mg/L (≈ 5.61 µM) | 8.31 nM | 0.06 mg/L (≈ 0.168 µM) | 1 mg/L (≈ 2.81 µM) |  |  |  |  |  |  |
| CC(CCc1cn(-c2ccccc2)nn1)(C(=O)NO)S(C)(=O)=O (racemic) | 32 mg/L (≈ 94.6 µM) | 16 mg/L (≈ 47.3 µM) | 3 nM | 0.5 mg/L (≈ 1.48 µM) | 8 mg/L (≈ 23.6 µM) |  |  |  |  |  |  |
| COc1ccc(-c2cn(CC[C@](C)(C(=O)NO)S(C)(=O)=O)nn2)c(F)c1 | 4 mg/L (≈ 10.4 µM) | 2 mg/L (≈ 5.18 µM) | 1.2 nM | 0.06 mg/L (≈ 0.155 µM) | 2 mg/L (≈ 5.18 µM) | 4 mg/L (≈ 10.4 µM) | 16 mg/L (≈ 41.4 µM) | > 32 mg/L | 0.085 | 1.36 | > 32 mg/L |
| COc1cccc(-c2cc(CC[C@](C)(C(=O)NO)S(C)(=O)=O)on2)c1F | 8 mg/L (≈ 20.7 µM) | 4 mg/L (≈ 10.4 µM) | 5.32 nM | < 0.06 mg/L | 2 mg/L (≈ 5.18 µM) |  |  |  |  |  |  |
| C[C@@](CCn1cc(-c2ccccc2)nn1)(C(=O)NO)S(C)(=O)=O | 4 mg/L (≈ 11.8 µM) | 2 mg/L (≈ 5.91 µM) | 0.85 nM | 0.03 mg/L (≈ 0.0887 µM) | 1 mg/L (≈ 2.96 µM) |  |  |  |  |  |  |
| CC(CCc1nc(-c2ccccc2)no1)(C(=O)NO)S(C)(=O)=O (racemic) | > 64 mg/L | 32 mg/L (≈ 94.3 µM) | > 100 nM | 0.5 mg/L (≈ 1.47 µM) | 16 mg/L (≈ 47.1 µM) |  |  |  |  |  |  |
| C[C@@](CCn1cc(-c2ccc(Cl)cc2F)nn1)(C(=O)NO)S(C)(=O)=O | 1 mg/L (≈ 2.56 µM) | 1 mg/L (≈ 2.56 µM) | 0.657 nM | 0.008 mg/L (≈ 0.0205 µM) | 0.5 mg/L (≈ 1.28 µM) | 1 mg/L (≈ 2.56 µM) | 1 mg/L (≈ 2.56 µM) | > 32 mg/L |  | 1.34 | 2 mg/L (≈ 5.12 µM) |
| CC(CCc1cnn(-c2ccccc2)c1)(C(=O)NO)S(C)(=O)=O (racemic) | 64 mg/L (≈ 190 µM) | 32 mg/L (≈ 94.8 µM) | 13.5 nM | 0.5 mg/L (≈ 1.48 µM) | 8 mg/L (≈ 23.7 µM) |  |  |  |  |  |  |
| C[C@@](CCn1cc(-c2cccc(F)c2F)nn1)(C(=O)NO)S(C)(=O)=O | 8 mg/L (≈ 21.4 µM) | 4 mg/L (≈ 10.7 µM) | 8.08 nM | 0.125 mg/L (≈ 0.334 µM) | 4 mg/L (≈ 10.7 µM) |  |  |  |  |  |  |
| COc1ccc(-c2cc(CC[C@](C)(C(=O)NO)S(C)(=O)=O)no2)c(F)c1 | 1 mg/L (≈ 2.59 µM) | 0.5 mg/L (≈ 1.29 µM) | 2.32 nM | 0.125 mg/L (≈ 0.323 µM) | 0.5 mg/L (≈ 1.29 µM) |  |  |  |  |  |  |
| C[C@@](CCn1cc(-c2cccc(Cl)c2Cl)nn1)(C(=O)NO)S(C)(=O)=O | 4 mg/L (≈ 9.82 µM) | 4 mg/L (≈ 9.82 µM) | 1.95 nM | < 0.06 mg/L | 2 mg/L (≈ 4.91 µM) |  |  |  |  |  |  |
| C[C@@](CCn1cc(-c2ccc(Cl)c(Cl)c2)nn1)(C(=O)NO)S(C)(=O)=O | 2 mg/L (≈ 4.91 µM) | 2 mg/L (≈ 4.91 µM) | 1.67 nM | < 0.06 mg/L | 1 mg/L (≈ 2.46 µM) |  |  |  |  |  |  |
| Cc1ccc(-c2cn(CC[C@](C)(C(=O)NO)S(C)(=O)=O)nn2)cc1 | 8 mg/L (≈ 22.7 µM) | 4 mg/L (≈ 11.4 µM) | 1.39 nM | 0.125 mg/L (≈ 0.355 µM) | 2 mg/L (≈ 5.68 µM) |  |  |  |  |  |  |
| Cc1ccc(-c2cc(CCC(C)(C(=O)NO)S(C)(=O)=O)on2)cc1 (racemic) | 2 mg/L (≈ 5.68 µM) | 2 mg/L (≈ 5.68 µM) | 2.93 nM | < 0.06 mg/L | 1 mg/L (≈ 2.84 µM) |  |  |  |  |  |  |
| C[C@@](CCc1ccc(-c2ccccc2)cc1)(C(=O)NO)S(C)(=O)=O | 1 mg/L (≈ 2.88 µM) | 1 mg/L (≈ 2.88 µM) |  |  |  |  |  |  |  | 2.24 |  |
| C[C@@](CCn1cc(-c2ccccc2)cn1)(C(=O)NO)S(C)(=O)=O | 2 mg/L (≈ 5.93 µM) | 1 mg/L (≈ 2.96 µM) | 1.61 nM | 0.015 mg/L (≈ 0.0445 µM) | 0.5 mg/L (≈ 1.48 µM) | 4 mg/L (≈ 11.9 µM) | 32 mg/L (≈ 94.8 µM) | > 256 mg/L | 0.048 | 1.04 | > 64 mg/L |
| C[C@@](CCc1cc(-c2ccccc2)no1)(C(=O)NO)S(C)(=O)=O | 2 mg/L (≈ 5.91 µM) | 1 mg/L (≈ 2.96 µM) | 3.02 nM | < 0.06 mg/L | 0.5 mg/L (≈ 1.48 µM) | 2 mg/L (≈ 5.91 µM) | 1 mg/L (≈ 2.96 µM) | > 32 mg/L | 0.013 | 0.99 | 4 mg/L (≈ 11.8 µM) |
| C[C@@](CCn1ccc(-c2ccccc2)cc1=O)(C(=O)NO)S(C)(=O)=O | 2 mg/L (≈ 5.49 µM) | 1 mg/L (≈ 2.74 µM) |  | 0.06 mg/L (≈ 0.165 µM) |  |  |  |  |  | 0.8 |  |
